Reference: PMC10150180 (Acta Pharmaceutica Sinica. B, 2023)
Peptide text beside a SMILES is read from it. * marks the point of attachment. Cbz = O=C(OCc1ccccc1)*

Legend:
[1] = tested on: SLUG degradation in AEC2s; test: SLUG degradation in AEC2s with cycloheximide plus 3MA or MG132; format: cell-based, mouse; details: CHX 10 μg/mL with 3 MA 5 mmol/L or MG132 10 μmol/L
mBLM-challenged mice = test: MX69; format: in vivo, mouse; details: n = 5
In short: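 Mice under avertin anaesthesia (400 mg/kg i.p.) received intratracheal bleomycin, 1 U/kg in LPS-free PBS, six times at 14-day intervals. The MDM2 inhibitor was given at 100 mg/kg/day i.p. for 3 days after every challenge and for 3 days before sacrifice. Read-outs: Slug immunoblot in sorted AEC2s (GAPDH loading control), right-lung hydroxyproline, Masson staining, and AEC2 colony-forming efficiency.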

AEC2s = format: cell-based, mouse; details: 3D Matrigel co-culture with MLg2908 cells, Day 14, n = 3
In short: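 Mouse AEC2s were sorted as DAPI-negative, lineage-negative, EpCAM-positive cells from lineage-depleted lung cells. 5 × 10^3 cells were embedded in Matrigel/DMEM (1:1) with 2 × 10^5 MLg2908 cells in Transwell inserts. Lower-chamber DMEM contained ITS, 10% FBS and antibiotics, changed daily. On Day 14, colonies above a size cutoff were counted by microscopy. CFE = colonies / input AEC2s.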

[2] = target: TRIB3 (immobilized on CM5 sensor chips) (UniProt Q96RU7); test: SPR
Sequence of UniProt Q96RU7 (Q96RU7 whole entry): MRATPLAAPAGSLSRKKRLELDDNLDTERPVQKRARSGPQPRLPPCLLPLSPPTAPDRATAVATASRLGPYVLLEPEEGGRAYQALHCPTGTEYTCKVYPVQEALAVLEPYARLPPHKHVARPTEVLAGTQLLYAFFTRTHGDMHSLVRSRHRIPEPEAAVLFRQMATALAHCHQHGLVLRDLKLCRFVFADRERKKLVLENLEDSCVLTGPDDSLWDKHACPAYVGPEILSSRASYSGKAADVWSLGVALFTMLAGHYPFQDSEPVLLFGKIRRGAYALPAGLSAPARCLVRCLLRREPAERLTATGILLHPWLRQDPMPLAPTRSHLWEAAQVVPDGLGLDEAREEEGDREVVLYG

With CC(C)C[C@@H](C=O)NC(=O)[C@H](CC(C)C)NC(=O)[C@H](CC(C)C)NC(=O)OCc1ccccc1 [MG132] (Cbz-Leu-Leu-Leu-aldehyde) the SLUG degradation [1] was “suppressed”.

In the case of Cc1ccc(NS(=O)(=O)c2ccc3c(c2)C2C=CCC2C(c2ccc(C(=O)O)cc2)N3)cc1C (stereo not shown) [MX69], the “level of Slug in AEC2s” value (mBLM-challenged mice; AEC2s isolated from fibrotic mice but not control mice, immunoblot) is reported as “increased”, the “protein level of MDM2 in AEC2s” value (mBLM-challenged mice; AEC2s isolated from fibrotic mice, immunoblot) is reported as “decreased” and the “capacity of AEC2s mediated LAR (colony-forming efficiency)” value (mBLM-challenged mice; AEC2s sorted from MX69 treated mBLM mice) is reported as “further declined”.

With C[S+]([O-])c1ccc(-c2nc(-c3ccncc3)c(-c3ccc(F)cc3)[nH]2)cc1 (stereo not shown) [SB203580] the “CFE of AEC2s” value (AEC2s) was “decreased”.

In the case of Oc1c2ccccc2c2c3c(cccc13)N=N2 [SP600125], the “CFE of AEC2s” value (AEC2s) is reported as “decreased”.

“MR2 (from UniProt Q00987 460-470) (peptide)” showed a Kd [2] of 46 nM.
